# Results from different studies.
# Compare with care: the assays were run in different laboratories.
# Target: Calcium/calmodulin-dependent protein kinase type 1D (CAMK1D, Homo sapiens, UniProt Q8IU85)
Structure (SMILES),assay,setting,quantity,value
CCCCNc1ncc2c(-c3ccc(F)cc3)nn(C[C@H]3CC[C@H](N)CC3)c2n1,"target engagement in cells, inhibitor, chemoproteomics",20 mM,inhibition,5.9%
CNC(=O)c1cc(Oc2ccc(NC(=O)Nc3ccc(Cl)c(C(F)(F)F)c3)cc2)ccn1,"enzyme activity, inhibitor",10 µM,inhibition,22%
CC(C)(C)c1nc2c(s1)c1nc(N)ncc1c1ccc(NS(=O)(=O)c3c(F)cccc3F)c(F)c12,"enzyme activity, inhibitor, radiometric",1 µM,remaining activity,97%
CN(C)C(=O)Cn1cc(-c2nc(C3(c4ccc(-c5cnc(N)nc5)cc4)CC3)no2)cn1,"cell-free assay, competition with immobilised ligand",1 µM,remaining binding,100%
Cc1ccc(Nc2nccc(N(C)c3ccc4c(C)n(C)nc4c3)n2)cc1S(N)(=O)=O,"enzyme activity, inhibitor",10 µM,inhibition,32%
Cc1ccc(NC(=O)c2ccc(C)c(C(F)(F)F)c2)cc1C#Cc1nn(C2CCC(O)CC2)c2ncnc(N)c12 (stereo not drawn),cell-free assay,10 µM,remaining signal,92%
Cn1c2c(Cl)c(Cl)ccc2c2cc[nH]c(=O)c21,"thermal stability, DSF",10 µM,ΔTm,1 °C
CN(CCCC(F)(F)F)c1nccc(-c2cnn3ncccc23)n1,binding,1 µM,remaining binding,86%
CC(C)(O)[C@H]1CC[C@H](Nc2ccc3ncc(-c4cccc(C(F)(F)F)c4)n3n2)CC1,"enzyme activity, inhibitor",1 µM,remaining activity,83.7%
Cn1c2c(c3ccc(Cl)c(Cl)c31)C(C#N)C1(CCNCC1)NC2=O (racemic),"thermal stability, DSF",10 µM,ΔTm,1.2 °C
CC(=O)N1CCC(c2ccc(C(=O)NC3=NCCN3)cc2C(F)(F)F)CC1,"cell-free assay, competition with immobilised ligand",1 µM,remaining binding,100%
Nc1nc(Nc2ccc(S(N)(=O)=O)cc2)nn1C(=O)c1c(F)cccc1F,cell-free assay,0.5 µM,remaining signal,97.7%
CNCc1ccccc1-c1csc([C@H](C)Nc2nc(C)nc3cc(OC)c(OC)cc23)c1,"cell-free assay, competition with immobilised ligand",1 µM,remaining binding,100%
C[S+]([O-])c1ccc(-c2nc(-c3ccncc3)c(-c3ccc(F)cc3)[nH]2)cc1 (stereo not drawn),cell-free assay,0.5 µM,remaining signal,105%
CC1(C)NC(=O)c2[nH]c3c(Cl)c(Cl)ccc3c2C1C#N (stereo not drawn),"thermal stability, DSF",10 µM,ΔTm,-0.6 °C
O=C(NCc1ncc(C(F)(F)F)cc1Cl)c1ccc2c(c1)C1(CCS(=O)(=O)CC1)[C@@H](C1CC1)N2S(=O)(=O)c1ccc(F)cc1,"cell-free assay, competition with immobilised ligand",1 µM,remaining binding,99%
Cn1c2c(c3ccc(Cl)c(Cl)c31)C(C#N)C1(CCCC1)NC2=O (stereo not drawn),"thermal stability, DSF",10 µM,ΔTm,0 °C
Cn1cc(Cl)c2c(Oc3c(F)cc(Nc4cc(Cl)nc(N)n4)cc3F)ccnc21,"cell-free assay, competition with immobilised ligand",0.1 µM,remaining binding,100%
O=C1NC(=O)c2cc(Nc3ccc(F)cc3)c(Nc3ccc(F)cc3)cc21,cell-free assay,0.5 µM,remaining signal,78.1%
COc1cc2ncnc(Nc3ccc(Oc4ccccc4)cc3C)c2cc1OC,"enzyme activity, inhibitor",1 µM,inhibition,1%
Cc1c(NC(=O)c2cc(C(N)=O)nc3cc(F)ccc23)c(C(F)(F)F)nn1Cc1ccc(C(C)(C)C)cc1,"cell-free assay, competition with immobilised ligand",1 µM,remaining binding,84%
